11 compounds from ChEMBL document CHEMBL1149102, “De novo design, synthesis, and pharmacology of alpha-melanocyte stimulating hormone analogues derived from somatostatin by a hybrid approach” (J Med Chem, 2004) can be followed below.

One experiment has as its target Melanocortin receptor 4 (Mus musculus, UniProt P56450). Put plainly: Effective concentration for maximum agonist response towards mouse melanocortin 4 receptor. It counts as functional. Summed up: (§1)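 Cells stably expressing wild-type mouse (MC3R: rat) melanocortin receptor, transfected with 4 μg CRE/β-galactosidase reporter; 5000–15 000 cells plated, incubated overnight. At 48 h post-transfection, stimulated 6 h in DMEM with 0.1 mg/mL BSA and 0.1 mM IBMX; forskolin 10^-4 M reference.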

The target in a further experiment is Melanocortin receptor 5 (Mus musculus, UniProt P41149). Put plainly: Maximum agonist response for mouse melanocortin 5 receptor (MC5R). Format: functional. Summed up: as §1
In experiment [1] the test system is melanocyte-stimulating hormone receptor (Rana pipiens). Put plainly: Inhibition of 1 nM alpha melanocortin stimulating hormone from frog skin; No activity up to 10^-5 M.
The target in a further experiment is Melanocortin receptor 3 (Rattus norvegicus, UniProt P32244). Put plainly: Maximal agonist response at rat melanocortin 3 receptor (MC3R). Format: functional. The method, boiled down:
as §1

Experiment [2] concerns the target Melanocyte-stimulating hormone receptor (Mus musculus, UniProt Q01727). Put plainly: Maximal agonist response of mouse melanocortin 1 receptor (MC1R). It counts as functional. Summed up:
as §1

Experiment [3] deals with melanocyte-stimulating hormone receptor (Rana pipiens). Put plainly: Maximum agonist response for frog skin melanocortin 1 receptor (MC1R); No activity up to 10^-5M.

pEC50: −log10 of the molar value.

Melanocortin receptor 3, sequence (P32244 whole entry): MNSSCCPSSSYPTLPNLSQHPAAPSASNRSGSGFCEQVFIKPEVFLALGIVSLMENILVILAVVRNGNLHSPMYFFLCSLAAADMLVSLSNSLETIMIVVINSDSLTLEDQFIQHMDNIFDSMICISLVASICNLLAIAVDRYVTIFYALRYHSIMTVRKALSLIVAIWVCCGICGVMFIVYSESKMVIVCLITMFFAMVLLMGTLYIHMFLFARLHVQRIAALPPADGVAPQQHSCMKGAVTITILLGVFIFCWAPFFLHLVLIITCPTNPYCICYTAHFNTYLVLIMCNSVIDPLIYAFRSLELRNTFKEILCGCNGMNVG
Melanocortin receptor 5, sequence (P41149 whole entry): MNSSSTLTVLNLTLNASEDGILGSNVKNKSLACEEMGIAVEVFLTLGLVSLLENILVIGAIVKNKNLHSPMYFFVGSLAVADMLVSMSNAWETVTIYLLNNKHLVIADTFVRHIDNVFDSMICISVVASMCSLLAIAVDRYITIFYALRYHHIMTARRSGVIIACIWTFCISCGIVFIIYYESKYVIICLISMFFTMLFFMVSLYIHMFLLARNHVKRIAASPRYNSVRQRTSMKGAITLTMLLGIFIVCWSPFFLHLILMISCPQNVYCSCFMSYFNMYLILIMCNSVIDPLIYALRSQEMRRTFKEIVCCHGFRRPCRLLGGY
Melanocyte-stimulating hormone receptor, sequence (Q01727 whole entry): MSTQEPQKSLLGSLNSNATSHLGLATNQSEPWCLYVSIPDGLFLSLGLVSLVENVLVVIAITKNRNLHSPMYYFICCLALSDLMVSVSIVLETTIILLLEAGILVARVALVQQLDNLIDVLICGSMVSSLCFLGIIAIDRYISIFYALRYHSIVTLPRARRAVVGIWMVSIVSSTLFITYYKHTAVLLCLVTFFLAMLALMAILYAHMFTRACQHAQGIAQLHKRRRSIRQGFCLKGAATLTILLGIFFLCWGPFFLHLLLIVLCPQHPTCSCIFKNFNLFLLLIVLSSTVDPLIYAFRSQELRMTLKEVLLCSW
Melanocortin receptor 4, sequence (P56450 whole entry): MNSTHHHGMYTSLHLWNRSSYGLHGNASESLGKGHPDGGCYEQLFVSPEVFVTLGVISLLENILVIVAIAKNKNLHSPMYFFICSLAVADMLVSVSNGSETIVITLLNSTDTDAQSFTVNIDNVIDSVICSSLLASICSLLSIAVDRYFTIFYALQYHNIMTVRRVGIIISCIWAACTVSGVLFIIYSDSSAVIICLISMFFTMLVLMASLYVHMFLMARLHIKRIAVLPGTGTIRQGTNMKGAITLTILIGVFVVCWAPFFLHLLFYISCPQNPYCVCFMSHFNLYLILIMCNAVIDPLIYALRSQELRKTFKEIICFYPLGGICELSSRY

`C[C@@H](O)[C@H](NC(=O)[C@H]1CSSC[C@H](NC(=O)[C@H](N)Cc2ccccc2)C(=O)N[C@H](Cc2cnc[nH]2)C(=O)N[C@H](Cc2ccccc2)C(=O)N[C@@H](CCCNC(=N)N)C(=O)N[C@H](Cc2c[nH]c3ccccc23)C(=O)N1)C(N)=O`: the pEC50 (in general, −log10 of the EC50, conventionally taken in molar units) at Melanocortin receptor 4 was 9.70; at Melanocortin receptor 5 it was 10.00; at Melanocortin receptor 3 it was 9.64; in experiment [2], 9.64. In experiment [1], the IC50 result was “Not Active”.
With `C[C@@H](O)[C@H](NC(=O)[C@H]1NC(=O)[C@H](Cc2c[nH]c3ccccc23)NC(=O)[C@H](CCCNC(=N)N)NC(=O)[C@@H](Cc2ccccc2)NC(=O)[C@H](Cc2cnc[nH]2)NC(=O)[C@@H](NC(=O)[C@H](N)Cc2ccccc2)CSSC1(C)C)C(N)=O`, the pEC50 at Melanocortin receptor 4 is 7.70; on Melanocortin receptor 5, 9.85; in experiment [2] it was 8.16.
The matching figures for `C[C@@H](O)[C@H](NC(=O)[C@@H]1CCSSC[C@H](NC(=O)[C@H](N)Cc2ccccc2)C(=O)N[C@@H](Cc2cnc[nH]2)C(=O)N[C@H](Cc2ccccc2)C(=O)N[C@@H](CCCNC(=N)N)C(=O)N[C@@H](Cc2c[nH]c3ccccc23)C(=O)N1)C(N)=O`: 7.29, 8.66 and 8.29.
`C[C@@H](O)[C@H](NC(=O)[C@H]1CCCCNC(=O)C[C@H](NC(=O)[C@@H](N)Cc2ccccc2)C(=O)N[C@@H](Cc2cnc[nH]2)C(=O)N[C@H](Cc2ccccc2)C(=O)N[C@@H](CCCNC(=N)N)C(=O)N[C@H](Cc2c[nH]c3ccccc23)C(=O)N1)C(N)=O` showed a pEC50 on Melanocortin receptor 3 of 9.64.
The same measure, in the same setting: the figure for `C[C@@H](O)[C@H](NC(=O)[C@H]1CCSSC[C@H](NC(=O)[C@@H](N)Cc2ccccc2)C(=O)N[C@@H](Cc2cnc[nH]2)C(=O)N[C@H](Cc2ccccc2)C(=O)N[C@@H](CCCNC(=N)N)C(=O)N[C@H](Cc2c[nH]c3ccccc23)C(=O)N1)C(N)=O` is 7.12.
For the compound `C[C@@H](O)[C@H](NC(=O)[C@@H]1CSSC[C@H](NC(=O)[C@H](N)Cc2ccccc2)C(=O)N[C@@H](Cc2c[nH]cn2)C(=O)N[C@@H](Cc2ccc(I)cc2)C(=O)N[C@@H](CCCN=C(N)N)C(=O)N[C@H](Cc2c[nH]c3ccccc23)C(=O)N1)C(N)=O`, in experiment [1], the IC50 result was “Not Active”. Also, the EC50 result in experiment [3] is on record as “Not Active”.
`C[C@@H](O)[C@H](NC(=O)[C@H]1NC(=O)[C@H]([C@@H](C)O)NC(=O)[C@H](CCCN=C(N)N)NC(=O)[C@@H](Cc2ccccc2)NC(=O)[C@H](Cc2ccccc2)NC(=O)[C@@H](NC(=O)[C@H](N)Cc2ccccc2)CSSC1(C)C)C(N)=O`: the IC50 result in experiment [1] is “Not Active”. In experiment [3], the EC50 result is “Not Active”.
In the case of `C[C@@H](O)[C@H](NC(=O)[C@@H]1CCCCNC(=O)C[C@H](NC(=O)[C@H](N)Cc2ccccc2)C(=O)N[C@@H](Cc2cnc[nH]2)C(=O)N[C@H](Cc2ccccc2)C(=O)N[C@@H](CCCNC(=N)N)C(=O)N[C@@H](Cc2c[nH]c3ccccc23)C(=O)N1)C(N)=O`, the pEC50 at Melanocortin receptor 4 was 9.42; at Melanocortin receptor 5, 10.13; in experiment [2], 10.33.
Consider `C[C@H](O)[C@@H](NC(=O)[C@H]1CSSC[C@H](NC(=O)[C@H](N)Cc2ccccc2)C(=O)N[C@@H](Cc2cnc[nH]2)C(=O)N[C@@H](Cc2ccc(Cl)cc2)C(=O)N[C@@H](CCCNC(=N)N)C(=O)N[C@H](Cc2c[nH]c3ccccc23)C(=O)N1)C(N)=O`, for which the pEC50 on Melanocortin receptor 4 is 9.17; on Melanocortin receptor 5 it was 9.96; at Melanocortin receptor 3, 8.14; in experiment [2], 9.43.
On to `C[C@@H](O)[C@H](NC(=O)[C@@H]1CSSC[C@@H](NC(=O)[C@H](N)Cc2ccccc2)C(=O)N[C@@H](Cc2c[nH]cn2)C(=O)N[C@@H](Cc2ccc3ccccc3c2)C(=O)N[C@@H](CCCN=C(N)N)C(=O)N[C@H](Cc2c[nH]c3ccccc23)C(=O)N1)C(N)=O`, for which the IC50 entry in experiment [1] is recorded as “Not Active”. The EC50 entry in experiment [3] is recorded as “Not Active”.
Consider `C[C@@H](O)[C@H](NC(=O)[C@@H]1NC(=O)[C@@H](Cc2c[nH]c3ccccc23)NC(=O)[C@H](CCCNC(=N)N)NC(=O)[C@@H](Cc2ccccc2)NC(=O)[C@@H](Cc2cnc[nH]2)NC(=O)[C@@H](NC(=O)[C@H](N)Cc2ccccc2)CSSC1(C)C)C(N)=O`, for which the pEC50 on Melanocortin receptor 3 was 7.19.
